Data reported in ChEMBL document CHEMBL4308831, “Developing a Biased Unmatched Bivalent Ligand (BUmBL) Design Strategy to Target the GPCR Homodimer Allosteric Signaling (cAMP over β-Arrestin 2 Recruitment) Within the Melanocortin Receptors” (J Med Chem, 2018).
Calls of active or inactive are those of the source. The calls are words filed in the database; no cut-off is given here. Non-standard residues stand in square brackets, D forms with d. Residues, ends and D or L forms follow the SMILES beside them. d2Nal = N[C@H](Cc1ccc2ccccc2c1)C(=O)O

Key:
Melanocortin receptor 4 [1] = target: T1, Melanocortin receptor 4 (Homo sapiens, UniProt P32245); assay: Agonist activity at human FLAG-tagged MC4R expressed in HTLA cells assessed as induction of beta-arrestin recruitment at 10 uM after 18 hrs by Presto-tango assay relative to NDP-MSH; type: cell-based
T1 sequence (P32245 whole entry): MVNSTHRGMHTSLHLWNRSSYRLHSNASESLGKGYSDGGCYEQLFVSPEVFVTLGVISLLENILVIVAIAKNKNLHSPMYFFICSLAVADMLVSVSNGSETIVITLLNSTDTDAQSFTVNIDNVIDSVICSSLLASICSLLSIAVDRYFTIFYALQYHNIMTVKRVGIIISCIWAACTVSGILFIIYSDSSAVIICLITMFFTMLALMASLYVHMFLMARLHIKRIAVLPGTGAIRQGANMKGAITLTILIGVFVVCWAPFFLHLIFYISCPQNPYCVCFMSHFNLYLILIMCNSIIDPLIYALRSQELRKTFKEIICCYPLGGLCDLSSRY
Procedure, shortened: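 HTLA cells (HEK293 with tTA-luciferase reporter and β-arrestin2-TEV) transiently transfected by calcium phosphate with hMC4R PRESTO-Tango construct (4 µg/plate), held 15–24 h at 35 °C and 3% CO2, then plated at 20,000 cells/well in 1% dialyzed FBS. Ligands 10^-12 to 10^-5 M in HEPES/HBSS pH 7.4, 18 h at 37 °C; Bright-Glo luminescence. Duplicates, ≥3 experiments.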

Melanocortin receptor 4 [2] = target: T1, Melanocortin receptor 4; assay: Antagonist activity at human FLAG-tagged MC4R expressed in HEK293 cells assessed as reduction in NDP-MSH-induced intracellular cAMP accumulation after 2 hrs by AlphaScreen assay; type: functional, cell-based; details: read-out: pA2 (converted)
Procedure, shortened: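 Stable hMC4R-Flag HEK293 cells in IBMX-containing HBSS stimulation buffer with AlphaScreen cAMP beads, 10,000 cells/well, stimulated 2 h at room temperature. Antagonist ligands tested dose-dependently against NDP-MSH stimulation; pA2 from Schild regression. Duplicate points, at least three independent experiments.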

Melanocortin receptor 4 [3] = target: T1, Melanocortin receptor 4; assay: Agonist activity at human FLAG-tagged MC4R expressed in HEK293 cells assessed as induction of intracellular cAMP accumulation at 10 uM after 2 hrs by AlphaScreen assay relative to NDP-MSH; type: functional, cell-based
Procedure, shortened: (§1)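 Stable HEK293 lines (G418 selection) carrying the receptor in pcDNA3, detached with Versene and resuspended in HBSS stimulation buffer containing 0.5 mM IBMX, 5 mM HEPES, 0.1% BSA, pH 7.4, with anti-cAMP acceptor beads; 10,000 cells/well. Ligand 10^-13 to 10^-4 M final, 2 h at room temperature in the dark, then donor beads in lysis buffer for 2 h. Duplicates, ≥3 experiments; curves normalized and flipped relative to controls.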

[4] = target: Melanocortin receptor 4 (Mus musculus) (UniProt P56450); assay: Decrease in protein-protein interaction of mouse Nano-Luc-tagged MC4R/mouse Halo-tagged MC4R homodimer expressed in HEK293 cells up to 10 mins by BRET assay; type: cell-based
Chain of Melanocortin receptor 4 (Mus musculus) (P56450 whole entry): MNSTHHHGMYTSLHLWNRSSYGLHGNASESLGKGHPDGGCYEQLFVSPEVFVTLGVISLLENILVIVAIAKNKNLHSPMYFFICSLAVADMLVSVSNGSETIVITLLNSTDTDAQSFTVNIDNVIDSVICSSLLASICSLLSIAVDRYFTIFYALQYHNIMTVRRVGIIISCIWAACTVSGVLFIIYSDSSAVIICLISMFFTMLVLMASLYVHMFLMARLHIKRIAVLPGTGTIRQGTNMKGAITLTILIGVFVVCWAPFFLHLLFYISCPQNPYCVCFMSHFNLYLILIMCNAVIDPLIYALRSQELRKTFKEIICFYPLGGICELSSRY

[5] = target: Melanocortin receptor 4 (Mus musculus) (UniProt P56450); assay: Agonist activity at mouse MC4R expressed in HEK293 cells assessed as induction of intracellular cAMP accumulation after 2 hrs by AlphaScreen assay; type: functional, cell-based; procedure, shortened: as §1
Melanocortin receptor 4 [6] = target: T1, Melanocortin receptor 4; assay: Selectivity ratio of EC50 for agonist activity at human FLAG-tagged MC4R expressed in HTLA cells assessed as induction of beta-arrestin recruitment to EC50 for agonist activity at human FLAG-tagged MC4R expressed in HEK293 cells assessed as induction of intracellular cAMP accumulation; type: functional, cell-based
[7] = target: Melanocortin receptor 4 (Mus musculus) (UniProt P56450); assay: Effect on protein-protein interaction of mouse Nano-Luc-tagged MC4R/mouse Halo-tagged MC4R homodimer expressed in HEK293 cells at 10^-9 to 10^-5 M up to 10 mins by BRET assay; type: cell-based
Melanocortin receptor 4 [8] = target: T1, Melanocortin receptor 4; assay: Agonist activity at human FLAG-tagged MC4R expressed in HEK293 cells assessed as induction of intracellular cAMP accumulation after 2 hrs by AlphaScreen assay; type: functional, cell-based

Compound | Activity (Melanocortin receptor 4 [1]) [%] | Kb (Melanocortin receptor 4 [2]) [nM] | Activity (Melanocortin receptor 4 [3]) [%] | Activity [5] | Ratio EC50 (Melanocortin receptor 4 [6]) | other results
N=C(N)NCCC[C@H](NC(=O)[C@@H](Cc1ccc2ccccc2c1)NC(=O)[C@H](Cc1cnc[nH]1)NC(=O)COCC(=O)NCCCOCCOCCOCCCN)C(=O)N[C@@H](Cc1c[nH]c2ccccc12)C(N)=O | 20 | 13.5 | 50 |  |  | 
CC(=O)N[C@@H](Cc1cnc[nH]1)C(=O)N[C@H](Cc1ccccc1)C(=O)N[C@@H](CCCNC(=N)N)C(=O)N[C@@H](Cc1c[nH]c2ccccc12)C(N)=O |  |  |  | Active |  | Activity [4]: Dose-dependent effect
CC(=O)N[C@@H](Cc1cnc[nH]1)C(=O)N[C@H](Cc1ccc2ccccc2c1)C(=O)N[C@@H](CCCNC(=N)N)C(=O)N[C@@H](Cc1c[nH]c2ccccc12)C(N)=O |  | 15.1 |  |  |  | 
CC(=O)N[C@@H](Cc1cnc[nH]1)C(=O)N[C@H](Cc1ccc2ccccc2c1)C(=O)N[C@@H](CCCNC(=N)N)C(=O)N[C@@H](Cc1c[nH]c2ccccc12)C(=O)N1CCC[C@H]1C(=O)NCC(=O)N1CCC[C@H]1C(=O)NCC(=O)N1CCC[C@H]1C(=O)NCC(=O)N1CCC[C@H]1C(=O)NCC(=O)N1CCC[C@H]1C(=O)NCC(=O)N1CCC[C@H]1C(=O)NCC(=O)N[C@@H](Cc1cnc[nH]1)C(=O)N[C@H](Cc1ccccc1)C(=O)N[C@@H](CCCNC(=N)N)C(=O)N[C@@H](Cc1c[nH]c2ccccc12)C(N)=O | 55 |  |  |  | 3000 | 
CC(=O)N[C@@H](Cc1c[nH]cn1)C(=O)N[C@H](Cc1ccc2ccccc2c1)C(=O)N[C@@H](CCCN=C(N)N)C(=O)N[C@@H](Cc1c[nH]c2ccccc12)C(N)=O | 30 |  | 50 | inactive |  | Activity [7]: inactive
CC(=O)N[C@@H](Cc1cnc[nH]1)C(=O)N[C@H](Cc1ccc2ccccc2c1)C(=O)N[C@@H](CCCNC(=N)N)C(=O)N[C@@H](Cc1c[nH]c2ccccc12)C(=O)N1CCC[C@H]1C(=O)NCC(=O)N1CCC[C@H]1C(=O)NCC(=O)N1CCC[C@H]1C(=O)NCC(=O)N1CCC[C@H]1C(=O)NCC(=O)N1CCC[C@H]1C(=O)NCC(=O)N1CCC[C@H]1C(=O)NCC(N)=O (Ac-H[d2Nal]RWPGPGPGPGPGPG-NH2) | 30 | 52.5 | 55 |  |  | 
CC(=O)N[C@@H](Cc1cnc[nH]1)C(=O)N[C@H](Cc1ccc2ccccc2c1)C(=O)N[C@@H](CCCNC(=N)N)C(=O)N[C@@H](Cc1c[nH]c2ccccc12)C(=O)NCCCOCCOCCOCCCNC(=O)COCC(=O)NCCCOCCOCCOCCCNC(=O)COCC(=O)N[C@@H](Cc1cnc[nH]1)C(=O)N[C@H](Cc1ccccc1)C(=O)N[C@@H](CCCNC(=N)N)C(=O)N[C@@H](Cc1c[nH]c2ccccc12)C(N)=O | 25 |  |  |  | 3000 | EC50 (Melanocortin receptor 4 [8]): 5.9 nM
CC(=O)N[C@@H](Cc1cnc[nH]1)C(=O)N[C@H](Cc1ccc2ccccc2c1)C(=O)N[C@@H](CCCNC(=N)N)C(=O)N[C@@H](Cc1c[nH]c2ccccc12)C(=O)NCCCOCCOCCOCCCNC(=O)COCC(N)=O | 15 | 7.59 | 55 |  |  | 

More lines, main results first:

Activity (Melanocortin receptor 4 [1]) [%] | Kb (Melanocortin receptor 4 [2]) [nM] | Activity (Melanocortin receptor 4 [3]) [%] | Activity [5] | Ratio EC50 (Melanocortin receptor 4 [6]) | Compound | other results
20 |  |  |  | 3000 | CC(=O)N[C@@H](Cc1cnc[nH]1)C(=O)N[C@H](Cc1ccc2ccccc2c1)C(=O)N[C@@H](CCCNC(=N)N)C(=O)N[C@@H](Cc1c[nH]c2ccccc12)C(=O)NCCCOCCOCCOCCCNC(=O)COCC(=O)N[C@@H](Cc1cnc[nH]1)C(=O)N[C@H](Cc1ccccc1)C(=O)N[C@@H](CCCNC(=N)N)C(=O)N[C@@H](Cc1c[nH]c2ccccc12)C(N)=O | 
45 |  |  | Active | 3000 | CC(=O)N[C@@H](Cc1cnc[nH]1)C(=O)N[C@H](Cc1ccccc1)C(=O)N[C@@H](CCCNC(=N)N)C(=O)N[C@@H](Cc1c[nH]c2ccccc12)C(=O)NCCCOCCOCCOCCCNC(=O)COCC(=O)N[C@@H](Cc1cnc[nH]1)C(=O)N[C@H](Cc1ccc2ccccc2c1)C(=O)N[C@@H](CCCNC(=N)N)C(=O)N[C@@H](Cc1c[nH]c2ccccc12)C(N)=O | 
 |  |  | Active |  | CC(=O)N[C@@H](Cc1cnc[nH]1)C(=O)N[C@H](Cc1ccccc1)C(=O)N[C@@H](CCCNC(=N)N)C(=O)N[C@@H](Cc1c[nH]c2ccccc12)C(=O)NCCCOCCOCCOCCCNC(=O)COCC(=O)N[C@@H](Cc1cnc[nH]1)C(=O)N[C@H](Cc1ccccc1)C(=O)N[C@@H](CCCNC(=N)N)C(=O)N[C@@H](Cc1c[nH]c2ccccc12)C(N)=O | Activity [4]: Dose-dependent effect
10 | 15.8 | 70 | inactive |  | CC(=O)N[C@@H](Cc1cnc[nH]1)C(=O)N[C@H](Cc1ccc2ccccc2c1)C(=O)N[C@@H](CCCNC(=N)N)C(=O)N[C@@H](Cc1c[nH]c2ccccc12)C(=O)NCCCOCCOCCOCCCNC(=O)COCC(=O)N[C@@H](Cc1cnc[nH]1)C(=O)N[C@H](Cc1ccc2ccccc2c1)C(=O)N[C@@H](CCCNC(=N)N)C(=O)N[C@@H](Cc1c[nH]c2ccccc12)C(N)=O | Activity [7]: inactive
